Source: PubChem (several laboratories)
Sampled rows, rich in hits. Any-hit rate of the full collection: about 3.8%.
Beta cell apopt: beta cell apoptosis inhibition; AID 435005; INS-1E cytokine-induced death, ATP luminescence, 48 h; percent of positive-control rescue, neutral wells zero; hit rate 0.8% among 300,000; protection from apoptosis, % (concentration not given with the values);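 active = Every replicate reaches about 75%, or at least half do and their mean reaches it too, limit read from the data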;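 note: 0% = cytokine-treated negative control wells and 100% = positive control rescue; higher means more ATP so stronger rescue from cytokine killing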
CSC inhib: blocks cancer stem cells; cancer stem cell-like cells viability, luminescence; hit rate 1.1% among 300,000; inhibition, % at 7.5 µM; in the data active = inhibition above about 75%; tested in HMLE shEcad cells
MC4R barr agon: activates human MC4R beta-arrestin recruitment; U2OS MC4R beta-arrestin complementation, luminescence; percent of melanotan II response, DMSO zero; activation, % at 8.9 µM; hit rate 0.98% among 360,000;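 active = activation above a per-plate cutoff, the mean activation of sample wells on that plate plus 3 SD, cut at about 8% in these data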
Target sequence (P32245 whole entry, looked up): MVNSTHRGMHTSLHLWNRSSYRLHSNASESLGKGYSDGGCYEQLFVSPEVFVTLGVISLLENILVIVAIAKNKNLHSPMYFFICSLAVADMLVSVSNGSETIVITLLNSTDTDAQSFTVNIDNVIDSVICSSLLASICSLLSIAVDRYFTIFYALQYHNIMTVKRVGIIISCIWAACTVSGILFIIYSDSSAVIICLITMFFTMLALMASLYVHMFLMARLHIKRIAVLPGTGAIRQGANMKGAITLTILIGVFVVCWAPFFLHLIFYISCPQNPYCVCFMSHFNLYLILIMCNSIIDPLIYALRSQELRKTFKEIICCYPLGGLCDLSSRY
TMEM16A act: activates or potentiates the mouse TMEM16A chloride channel | Q8BHY3 | HEK293 TMEM16A/YFP-H148Q/I152L, iodide quench fluorescence; hits give low values | B-score at 10 µM | hit rate 0.3% among 340,000 | AID 623877;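 active = fluorescence-ratio B-score plate-corrected deviation score at least 3 library SD below zero, with starting fluorescence score within 5 deviations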;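 note: channel opened by trigger with iodide after compound preincubation; score built on the fluorescence ratio of max minus min over baseline; more negative score means more quench and so TMEM16A activation or potentiation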
ANO1 block: blocks the mouse calcium-activated chloride channel TMEM16A; Q8BHY3; HEK293 TMEM16A/YFP iodide influx fluorescence, ionomycin; normalized B-score (activity score, 25-100; higher = stronger inhibition) at 10 µM; hit rate 1.2% among 310,000; AID 588511;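 active = ratio plate-corrected score three or more library SD toward inhibition, starting fluorescence score within five deviations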;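 note: score derived from kinetic fluorescence span divided by baseline fluorescence per well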
MC4R antagonist: human MC4R antagonism in cAMP assay. inhibition, % at 6.5 µM. hit rate 0.48% among 360,000. MC4R-expressing cells, MTII-stimulated cAMP, LANCE TR-FRET. P32245;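 active = inhibition above its plate's cutoff, the mean of tested wells on that plate plus 3 SD, cut at about 29% in these data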;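 note: 0% = Melanotan II alone and 100% = Melanotan II plus saturating MCL0020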
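Assay system: U2OS-MC4R stable cell line; Also added: Melanotan II; Technique: Eu-cAMP/anti-cAMP TR-FRET, emission 671 nm; Times: 30-min compound, 1-h challenge, 1-h detection, room temperature.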
MC4R barr conf: human MC4R beta-arrestin agonism confirmation; shares compounds with MC4R barr agon; U2OS MC4R beta-arrestin recruitment, luminescence; scaled DMSO 0%, Melanotan II 100%; hit rate 31% among 2,400; AID 602192; activation, % at 8.9 µM;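 active = mean activation across replicates above the hit cutoff set in the earlier primary screen, cut at about 8% in these data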
MOR DOR agonist: activates mu-delta opioid heterodimer, MC4R agonist counter-screen. AID 602194. U2OS PathHunter beta-arrestin, beta-gal luminescence; percent of deltorphin B response, DMSO zero. activation, % at 9.2 µM. hit rate 5.8% among 2,400. shares compounds with MC4R barr agon;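 active = mean activation across replicates exceeds the hit threshold derived in the earlier primary screen, cut at about 18% in these data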;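 note: 100% = deltorphin B at 0.9 µM final and 0% = DMSO alone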
Active calls of the source: *; i = inactive; . = no result shown.

SMILES	Beta cell apopt	CSC inhib	MC4R barr agon	TMEM16A act	ANO1 block	MC4R antagonist	MC4R barr conf	MOR DOR agonist
O=C(Nc1ccc2c(c1)OCO2)c1cc(-c2ccccc2Cl)on1	-1.6	-10.6	32.1*	i	i	-4.8	2.5	4.4
COc1ccc(C[C@H]2CN3C(=NC[C@H]3Cc3ccccc3)N2CCNC(=O)c2ccc(C)c(Br)c2)cc1	5.8	30.9	16.0*	i	i	9.3	22.2*	26.9*
COC(=O)c1oc2ccc(Br)cc2c1NC(=O)CN1CCN(C)CC1	-0.1	-3.7	-0.9	i	i	0.6	.	.
COc1ccc([N+](=O)[O-])cc1NCc1ccccc1	-20.9	7.1	-0.1	i	i	-4.1	.	.
Cc1ccc2cc(C)c(SCC(=O)Nc3cc(C)on3)nc2c1	6.4	.	19.9*	i	i	18.0	6.3	3.3
O=C(Nc1ccc(F)cc1F)c1csc(-c2cccs2)n1	-1.1	-5.6	14.6*	i	i	-2.4	0.0	3.6
CC(=O)Oc1cccc(Nc2ncnc3ccccc23)c1	14.4	17.5	-0.7	i	i	-5.9	.	.
Cc1nc2ccccc2n1Cc1ccccc1	4.7	18.3	-1.7	i	i	-6.0	.	.
N#CCC(=O)Nc1ccc(C(=O)OCC(=O)NC(=O)Cc2ccccc2)cc1	-7.8	-19.4	-1.1	i	i	-1.6	.	.
COc1ccc(C2=NN(C(=O)c3cccs3)C(c3ccccc3O)C2)cc1 (centres undefined)	19.0	.	12.7*	i	i	-6.3	15.7*	4.8
O=C(O)c1cccc(Nc2nc(-c3ccc([N+](=O)[O-])cc3)nc3ccccc23)c1	-1.2	12.4	-1.3	i	i	28.4	.	.
CC(OC(=O)c1cc2sccc2n1C)C(=O)NCc1ccc2c(c1)OCO2 (centres undefined)	3.6	3.6	13.0*	i	i	9.6	-1.1	2.1
O=C1[C@H]2[C@H](C=CC[C@H]2C(=O)N2CCN(c3ccccc3)CC2)CCN1Cc1ccc(Cl)c(Cl)c1	1.9	9.8	69.1*	i	i	15.1	15.5*	4.2
COc1ccc(S(=O)(=O)N(C)CC(=O)Nc2ccc(C(F)(F)F)cc2)cc1Cl	3.1	-4.6	16.7*	i	i	4.0	4.5	8.2
Cc1ccc(OCC(=O)Nc2sc3c(c2C#N)CCC3)cc1C	.	5.4	14.5*	i	i	3.1	2.1	5.2
c1ccc(NN=C2c3ccccc3-c3ccccc32)cc1	.	.	0.4	i	.	3.5	.	.
N#Cc1cc2c(nc1SCC1COc3ccccc3O1)CCC2 (centres undefined)	-5.3	15.9	-0.1	i	i	-6.6	.	.
COc1cccc(/C=N/NC(=O)c2ccc(OCc3cccc(Br)c3)cc2)c1	3.3	41.9	0.1	i	i	4.4	.	.
COc1ccc(NC(C)=O)cc1S(=O)(=O)N1CC=C(c2ccccc2)CC1	-0.3	7.4	-1.4	i	.	-0.4	.	.
CCCc1cc(=O)oc2c(C)c(OCC(=O)Nc3ccc(CN4CCOCC4)cc3)ccc12	.	-8.8	15.7*	i	i	-1.9	-0.8	1.9
COC(=O)c1nn(-c2ccc(OC)cc2)ccc1=O	-9.2	5.3	0.0	i	i	13.0	.	.
COc1cccc(CNCC(=O)NC(=O)NC2CCCC2)c1	1.7	-19.0	-0.3	i	.	5.8	.	.
COc1cc(/C=C/C(=O)OCC(=O)Nc2cc(C(F)(F)F)ccc2N2CCOCC2)ccc1O	0.6	18.2	23.6*	i	i	2.8	4.6	14.8
CN(C)c1ccc(C(=O)Nc2ccc(S(=O)(=O)Nc3nccs3)cc2)cc1	2.6	-3.6	0.3	i	i	-3.6	.	.
